Test results reported in ChEMBL document CHEMBL3297646, “Structure-activity relationship study of non-steroidal NPC1L1 ligands identified through cell-based assay using pharmacological chaperone effect as a readout” (Bioorg Med Chem, 2014).
The source made the active and inactive calls. The calls are words filed in the database; no cut-off is given here.

Legend:
[1] = target: T1, NPC1-like intracellular cholesterol transporter 1 (Homo sapiens) (UniProt Q9UHC9); experiment: Binding affinity to human GFP-tagged NPC1L1 L1072T/L1168I mutant expressed in HEK293 cells assessed as localization to plasma membrane at 30 uM after 24 hrs by fluorescence microscopic analysis; format: cell-based
T1 sequence (whole entry): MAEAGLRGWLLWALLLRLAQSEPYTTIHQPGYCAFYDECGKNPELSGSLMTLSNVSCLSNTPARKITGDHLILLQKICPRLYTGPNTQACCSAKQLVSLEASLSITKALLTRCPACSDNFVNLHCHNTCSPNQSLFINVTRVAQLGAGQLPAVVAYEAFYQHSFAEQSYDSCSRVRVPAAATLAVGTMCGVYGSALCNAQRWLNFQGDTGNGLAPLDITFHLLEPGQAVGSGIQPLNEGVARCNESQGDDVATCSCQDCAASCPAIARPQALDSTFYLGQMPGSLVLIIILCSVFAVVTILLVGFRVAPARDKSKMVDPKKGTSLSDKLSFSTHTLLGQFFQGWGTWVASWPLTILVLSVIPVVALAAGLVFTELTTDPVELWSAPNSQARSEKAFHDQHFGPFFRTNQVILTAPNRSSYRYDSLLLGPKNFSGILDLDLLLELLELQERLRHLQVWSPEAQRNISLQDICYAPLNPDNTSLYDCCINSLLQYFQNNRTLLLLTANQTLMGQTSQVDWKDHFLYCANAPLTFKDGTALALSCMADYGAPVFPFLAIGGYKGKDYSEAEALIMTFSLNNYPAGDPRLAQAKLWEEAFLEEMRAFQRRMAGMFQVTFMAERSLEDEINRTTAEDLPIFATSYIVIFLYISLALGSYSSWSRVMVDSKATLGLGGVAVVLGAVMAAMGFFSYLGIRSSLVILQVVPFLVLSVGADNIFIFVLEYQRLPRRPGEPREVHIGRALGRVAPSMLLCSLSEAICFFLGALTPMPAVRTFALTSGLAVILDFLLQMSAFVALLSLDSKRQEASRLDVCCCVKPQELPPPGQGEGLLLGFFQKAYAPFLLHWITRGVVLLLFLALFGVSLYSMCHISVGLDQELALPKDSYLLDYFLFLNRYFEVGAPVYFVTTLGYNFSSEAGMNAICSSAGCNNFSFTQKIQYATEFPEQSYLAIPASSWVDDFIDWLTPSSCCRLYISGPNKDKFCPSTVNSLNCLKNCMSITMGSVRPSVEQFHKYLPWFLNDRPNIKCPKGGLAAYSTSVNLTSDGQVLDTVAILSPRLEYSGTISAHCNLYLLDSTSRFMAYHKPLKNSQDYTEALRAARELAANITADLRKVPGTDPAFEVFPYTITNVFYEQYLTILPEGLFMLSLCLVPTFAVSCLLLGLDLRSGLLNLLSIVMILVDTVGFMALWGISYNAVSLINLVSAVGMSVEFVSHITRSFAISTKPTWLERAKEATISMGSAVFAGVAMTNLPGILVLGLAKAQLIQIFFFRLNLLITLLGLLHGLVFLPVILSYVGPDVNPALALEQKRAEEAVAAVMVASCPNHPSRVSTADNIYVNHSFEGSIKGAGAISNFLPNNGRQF
Method in brief: (§1)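 HEK293 cells stably expressing EGFP-tagged NPC1L1 L1072T/L1168I were plated on poly-D-lysine-coated glass-bottomed wells (20 µg/mL in PBS) and grown 24 h. They were then exposed to compound at 10 or 30 µM (0.1% final DMSO) and fixed in 3.7% formaldehyde-PBS. Read-out was % of EGFP signal localized to the plasma membrane.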

[2] = target: T1, NPC1-like intracellular cholesterol transporter 1 (Homo sapiens); experiment: Binding affinity to human GFP-tagged NPC1L1 L1072T/L1168I mutant expressed in HEK293 cells assessed as localization to plasma membrane at 10 uM after 24 hrs by fluorescence microscopic analysis; format: cell-based; method in brief: as §1
[3] = target: T1, NPC1-like intracellular cholesterol transporter 1 (Homo sapiens); experiment: Binding affinity to human EGFP-tagged full-length NPC1L1 L1072T/L1168I mutant expressed in HEK293 cells assessed as protein stabilization after 24 hrs by fluorescence assay; format: cell-based
Method in brief: (§2)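 Steady-state levels of full-length or NTD-deleted NPC1L1 L1072T/L1168I-GFP were measured in stably expressing HEK293 cells treated with compound at 1–30 µM or vehicle. GFP fluorescence in cell lysates was normalized to total protein by bicinchoninic acid assay. Values are expressed as % of vehicle-treated cells.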

[4] = target: T1, NPC1-like intracellular cholesterol transporter 1 (Homo sapiens); experiment: Binding affinity to human EGFP-tagged NTD-deleted NPC1L1 L1072T/L1168I mutant expressed in HEK293 cells assessed as protein stabilization after 24 hrs by fluorescence assay; format: cell-based; method in brief: as §2
HEK293 = experiment: Cytotoxicity against HEK293 cells transfected with human GFP-tagged NPC1L1 L1072T/L1168I mutant at 30 uM; format: cell-based; conditions: hek293, 30 µM
[5] = target: Liver X receptor (Homo sapiens) (UniProt Q13133+P55055); experiment: Activation of LXR (unknown origin) expressed in HEK293 cells at 30 uM after 16 hrs by luciferase reporter gene assay; format: cell-based
[6] = target: T1, NPC1-like intracellular cholesterol transporter 1 (Homo sapiens); experiment: Binding affinity to human EGFP-tagged NTD-deleted NPC1L1 L1072T/L1168I mutant expressed in HEK293 cells assessed as localization to plasma membrane after 24 hrs by fluorescence microscopic analysis; format: cell-based
Method in brief: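 Stable HEK293 lines expressing NTD-deleted NPC1L1 L1072T/L1168I-EGFP were grown 24 h on poly-D-lysine-coated glass-bottomed wells and treated with compound (0.1% final DMSO). Cells were fixed in 3.7% formaldehyde-PBS with Hoechst-33342 nuclear counterstain. NPC1L1-GFP localization was examined by fluorescence imaging.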

Homo sapiens = organism: Homo sapiens; experiment: Selectivity for human GFP-tagged NPC1L1 L1072T/L1168I mutant over LXR (unknown origin)

Row | Activity [1] [%] | Activity [2] [%] | Structure (SMILES) | other results
1 | 0 |  | CCCCn1c(=O)c2ccccc2c2cc(C(N)=O)ccc21 | 
2 | 50 | 14 | CCCCn1c(=O)c2ccccc2c2cc(C(=O)N(CCC)CCC)ccc21 | 
3 | 4 |  | CCN(CC)C(=O)c1ccc2c(c1)c1ccccc1c(=O)n2CC | 
4 | 0 |  | CCN(C(=O)c1ccc2c(c1)c1c(c(=O)n2CCO)CCCCC1)C1CC1 | 
5 | 7 |  | CCN(C(=O)c1ccc2c(c1)c1c(c(=O)n2CC)CCCCC1)C1CC1 | Activity [3]: Active; Activity [4]: Active
6 | 39 | 0 | CCCn1c(=O)c2c(c3cc(C(=O)N(CC)C4CC4)ccc31)CCCCC2 | 
7 | 49 | 0 | CCCCn1c(=O)c2ccccc2c2cc(C(=O)NC(C)C)ccc21 | 
8 |  | 0 | CCN(C(=O)c1ccc2c(c1)c1c(c(=O)n2C(C)C)CCCCC1)C1CC1 | Activity (HEK293): Toxic
9 |  | 1 | CCCCCCn1c(=O)c2c(c3cc(C(=O)N(CC)C4CC4)ccc31)CCCCC2 | Activity (HEK293): Toxic
10 | 14 | 0 | CCN(C(=O)c1ccc2c(c1)c1c(c(=O)n2Cc2ccccc2)CCCCC1)C1CC1 | 
11 | 0 |  | CCN(CC)C(=O)c1ccc2c(c1)c1ccccc1c(=O)n2Cc1ccccc1 | 
12 | 0 |  | CCN(CC)C(=O)c1ccc2c(c1)c1ccccc1c(=O)n2CC(=O)N(C)C | 
13 | 0 |  | CCN(CC)C(=O)c1ccc2c(c1)c1ccccc1c(=O)n2CCCC(=O)O | 
14 | 1 |  | CCCCn1c(=O)c2c(c3cc(C(=O)NC(C)(C)C)ccc31)CCCCC2 | 
15 | 44 | 5 | CCCCn1c(=O)c2c(c3cc(C(=O)N(CC)CC)ccc31)CCCCCC2 | 
16 | 18 | 0 | CCCCNC(=O)c1ccc2c(c1)c1c(c(=O)n2CCCC)CCCCC1 | 
17 | 0 |  | CCCCn1c(=O)c2c(c3cc(C(=O)Nc4ccccc4)ccc31)CCCCC2 | 
18 | 0 |  | CCCCn1c(=O)c2ccccc2c2cc(C(=O)N3CCOCC3)ccc21 | 
19 | 42 | 14 | CCCCn1c(=O)c2c(c3cc(C(=O)N(CC)CC)ccc31)CCCCC2 | 
20 | 0 |  | CCN(CC)C(=O)c1ccc2c(c1)c1ccccc1c(=O)n2CC(=O)O | 
21 | 42 | 2 | CCCCn1c(=O)c2c(c3cc(C(=O)N(CC)CC)ccc31)CCCC2 | 
22 | 0 |  | CCCCn1c(=O)c2c(c3cc(C(N)=O)ccc31)CCCCC2 | 
23 | 28 | 0 | CCCCn1c(=O)c2c(c3cc(C(=O)NCC)ccc31)CCCCC2 | 
24 | 5 | 2 | CCCCn1c(=O)c2c(c3cc(C(=O)NC4CCCCC4)ccc31)CCCCC2 | 
25 | 35 | 3 | CCCCCn1c(=O)c2c(c3cc(C(=O)N(CC)C4CC4)ccc31)CCCCC2 | 
26 | 0 |  | CCN(C(=O)c1ccc2[nH]c(=O)c3c(c2c1)CCCCC3)C1CC1 | Activity [3]: Active; Activity [4]: Active
27 | 2 |  | CCCCn1c(=O)c2c(c3cc(C(=O)N(C)C)ccc31)CCCCC2 | 

Row | Activity [1] [%] | Activity [2] [%] | Structure (SMILES) | other results
28 | 41 | 11 | CCCCn1c(=O)c2ccccc2c2cc(C(=O)NC(C)(C)C)ccc21 | 
29 | 4 |  | CCCCn1c(=O)c2ccccc2c2cc(C(=O)N(C)C)ccc21 | 
30 | 23 | 0 | CCCCn1c(=O)c2c(c3cc(C(=O)NC)ccc31)CCCCC2 | 
31 | 0 |  | CCCCn1c(=O)c2ccccc2c2cc(C(=O)NC3CCCC3)ccc21 | 
32 | 33 | 1 | CCCCn1c(=O)c2c(c3cc(C(=O)N4CCCC4)ccc31)CCCCC2 | 
33 |  | 18 | CCCCN(CCCC)C(=O)c1ccc2c(c1)c1ccccc1c(=O)n2CCCC | Activity (HEK293): Toxic
34 | 16 | 6 | CCCCn1c(=O)c2c(c3cc(C(=O)NC4CCCC4)ccc31)CCCCC2 | 
35 | 18 | 0 | CCN(CC)C(=O)c1ccc2c(c1)c1ccccc1c(=O)n2Cc1ccc(OC)cc1 | 
36 | 0 |  | CCCCn1c(=O)c2ccccc2c2cc(C(=O)NCc3ccccc3)ccc21 | 
37 | 45 | 1 | CCCCn1c(=O)c2ccccc2c2cc(C(=O)N(CC)CC)ccc21 | 
38 | 15 | 1 | CCCCn1c(=O)c2c(c3cc(C(=O)N(CC)CC)ccc31)CCC2 | 
39 | 0 |  | CCN(CC)C(=O)c1ccc2c(c1)c1ccccc1c(=O)n2C | 
40 | 0 |  | CCCCn1c(=O)c2ccccc2c2cc(C(=O)N(CCO)CCO)ccc21 | 
41 | 25 | 0 | CCCCn1c(=O)c2c(c3cc(C(=O)NC(C)C)ccc31)CCCCC2 | 
42 | 45 | 8 | CCCCn1c(=O)c2c(c3cc(C(=O)N(CC)C4CC4)ccc31)CCCCC2 | Activity [5]: inactive; Activity [6]: Active; Activity [3]: Active; Activity [4]: Active; Selectivity ratio (Homo sapiens): 2
43 | 11 | 3 | CCCCn1c(=O)c2ccccc2c2cc(C(=O)NC3CCCCC3)ccc21 | 
44 | 21 | 1 | CCCCn1c(=O)c2c(c3cc(C(=O)N(C)C4CC4)ccc31)CCCCC2 | 
45 | 0 |  | CCN(C(=O)c1ccc2c(c1)c1c(c(=O)n2CCOC)CCCCC1)C1CC1 | 
46 | 47 | 0 | CCCCn1c(=O)c2ccccc2c2cc(C(=O)N3CCCCC3)ccc21 | 
47 | 0 |  | CCN(CC)C(=O)c1ccc2c(c1)c1ccccc1c(=O)n2CCCC(=O)N(C)C | 
48 | 36 | 0 | CCCCn1c(=O)c2c(c3cc(C(=O)NCCC)ccc31)CCCCC2 | 
49 | 55 | 14 | CCCCn1c(=O)c2ccccc2c2cc(C(=O)NC3CC3)ccc21 | 
50 | 0 |  | CCN(C(=O)c1ccc2c(c1)c1c(c(=O)n2C)CCCCC1)C1CC1 | 
51 | 0 |  | CCN(CC)C(=O)c1ccc2[nH]c(=O)c3ccccc3c2c1 | 
52 | 49 | 3 | CCCCn1c(=O)c2c(c3cc(C(=O)NC4CC4)ccc31)CCCCC2 | 
53 | 0 |  | CCCCn1c(=O)c2c(c3cc(C(=O)NCCO)ccc31)CCCCC2 | 
54 | 24 | 1 | CCCCn1c(=O)c2ccccc2c2cc(C(=O)NC)ccc21 | 

Row | Structure (SMILES) | Activity [1] [%] | Activity [2] [%] | other results
55 | CCCC(=O)N1CC2=C(CCCC2)c2cc(C(=O)N(CC)CC)ccc21 | 1 |  | 
56 | CCCCN1C(=O)c2ccccc2Oc2cc(C(=O)N(CC)CC)ccc21 | 3 |  | 
57 | CCCCN1C(=O)CCc2cc(C(=O)N(CC)CC)ccc21 | 1 |  | 
